In ChEMBL document CHEMBL3108662, “Controlled oxygen release from pyridone endoperoxides promotes cell survival under anoxic conditions” (J Med Chem, 2013):
Active and inactive are the calls of the source. The rule behind the calls is not given here.

Key:
[1] = Induction of oxygen release in H2O/D2O; assay type: physicochemical
[2] = Drug degradation in H2O/D2O assessed as byproduct formation at 37 degC by 1H-NMR spectroscopic analysis; assay type: physicochemical
[3] = Half life in H2O/D2O at 37 degC by 1H-NMR spectroscopic analysis; assay type: ADME
Rattus norvegicus [4] = species: Rattus norvegicus; assay: Growth promoting activity in rat primary smooth muscle cells under anoxic condition at 50 ug/mL measured over 4 days by WST-1 assay in presence of 100 ug/mL vitamin C; assay type: functional
How it was run: (§1)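 Primary smooth muscle cells freshly isolated from rat bladder, seeded at 4000 cells/cm² in DMEM/10% FBS/1% Pen/Strep. Additive dissolved in 1:50 H₂O/DMSO and added at 10–200 µg/mL, with or without vitamin C (100 or 200 µg/mL). Normoxic at 37°C, 5% CO₂, or anoxic in sealed N₂-degassed medium, up to 4 days. WST-1 read on days 1–4 (3 h, A450). Triplicates, normalized to untreated = 100%.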

[5] = Cytotoxicity against rat primary smooth muscle cells assessed as growth inhibition under anoxic condition up to 100 ug/mL measured over 4 days by WST-1 assay; assay type: cell-based; details: 96 h; how it was run: as §1
Rattus norvegicus [6] = species: Rattus norvegicus; assay: Growth promoting activity in rat primary smooth muscle cells under normoxic condition at 10 to 50 ug/mL measured over 4 days by WST-1 assay; assay type: functional; how it was run: as §1
[7] = Induction of singlet oxygen release in water at 0.1 mM measured every 10 mins by SOSG assay; assay type: physicochemical; details: buffer, 100 µM
How it was run: (§2)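 Singlet oxygen sensor green was dissolved in MeOH. Compound was dissolved in MeOH, then diluted in water, with or without vitamin C dissolved in water. Fluorescence (ex/em 488/525 nm) recorded every 10 min at 37 °C. Blanks of SOSG or SOSG/vitamin C were subtracted. Triplicates.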

Rattus norvegicus [8] = species: Rattus norvegicus; assay: Growth promoting activity in rat primary smooth muscle cells under normoxic condition at 50 ug/mL measured over 4 days by WST-1 assay in presence of 100 to 200 ug/mL vitamin C; assay type: functional
How it was run: (§3)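 Primary smooth muscle cells freshly isolated from rat bladder, plated at 4000 cells/cm² in DMEM/F-12, 10% FBS, 1% Pen/Strep. Compound was added from 1:50 H2O/DMSO at 10–200 µg/mL, with or without vitamin C in water at 100 or 200 µg/mL. Normoxic (37°C, 5% CO2) or anoxic runs: N2-degassed medium, plates sealed under N2 for up to 4 days without medium change. WST-1 absorbance at 450 nm after 3 h, days 1-4. Normalized to untreated control as 100%. Triplicates.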

[9] = Induction of oxygen release in H2O/D2O relative to DMSO-treated control; assay type: physicochemical
3T3 [10] = assay: Growth promoting activity in rat 3T3 cells under normoxic condition at 100 to 200 ug/mL measured on day 1 by WST-1 assay in presence of 500 ug/mL vitamin C; assay type: functional, cell-based
How it was run: (§4)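 3T3 fibroblasts plated at 4000 cells/cm² in DMEM/F-12 with 10% FBS and 1% Pen/Strep. Compound in 1:50 H2O/DMSO was added at 10, 50, 100 or 200 µg/mL, alone or with vitamin C in water (100 or 500 µg/mL). Run normoxic (37°C, 5% CO2) or anoxic (N2-degassed medium, sealed bags under N2, no medium change, up to 4 days). WST-1 read at 450 nm after 3 h on days 1-4. Growth normalized to untreated control as 100%. Triplicates.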

3T3 [11] = assay: Cytotoxicity against […] cells assessed as growth inhibition under normoxic condition measured over 4 days by WST-1 assay; assay type: cell-based; details: 3t3, 96 h; how it was run: as §4
[12] = Cytotoxicity against rat primary smooth muscle cells assessed as growth inhibition under anoxic condition at 50 ug/mL measured over 4 days by WST-1 assay; assay type: cell-based; details: 96 h; how it was run: as §3
3T3 [13] = assay: Cytotoxicity against […] cells assessed as growth inhibition under normoxic condition at 200 ug/ml measured over 4 days by WST-1 assay in presence of vitamin C relative to control; assay type: cell-based; details: 3t3, 96 h; how it was run: as §4
[14] = Cytotoxicity against rat primary smooth muscle cells assessed as growth inhibition under normoxic condition measured over 4 days by WST-1 assay; assay type: cell-based; details: 96 h; how it was run: as §3
3T3 [15] = assay: Cytotoxicity against […] cells assessed as growth inhibition under anoxic condition at 29 uM measured over 4 days by WST-1 assay; assay type: cell-based; details: 3t3, 96 h; how it was run: as §4
[16] = Cytotoxicity against rat primary smooth muscle cells assessed as growth inhibition under normoxic condition at 50 ug/mL measured over 4 days by WST-1 assay; assay type: cell-based; details: 96 h; how it was run: as §3
3T3 [17] = assay: Cytotoxicity against […] cells assessed as growth inhibition under anoxic condition at 50 ug/ml measured over 4 days by WST-1 assay in presence of vitamin C; assay type: cell-based; details: 3t3, 96 h; how it was run: as §4
Rattus norvegicus [18] = species: Rattus norvegicus; assay: Growth promoting activity in rat primary smooth muscle cells under normoxic condition at 29 uM measured over 4 days by WST-1 assay in presence of 100 ug/mL vitamin C; assay type: functional; how it was run: as §3
3T3 [19] = assay: Cytotoxicity against […] cells assessed as growth inhibition under normoxic condition at 50 ug/ml measured over 4 days by WST-1 assay in presence of vitamin C; assay type: cell-based; details: 3t3, 96 h; how it was run: as §4
3T3 [20] = assay: Cytotoxicity against […] cells assessed as growth inhibition under normoxic condition at 29 to 580 uM measured over 4 days by WST-1 assay in presence of 100 ug/mL vitamin C; assay type: cell-based; details: 3t3, 96 h; how it was run: as §4
3T3 [21] = assay: Cytotoxicity against […] cells assessed as growth inhibition under anoxic condition at 200 ug/ml measured over 4 days by WST-1 assay in presence of vitamin C relative to control; assay type: functional, cell-based; how it was run: as §4
3T3 [22] = assay: Cytotoxicity against […] cells under normoxic condition at 29 uM measured over 4 days by WST-1 assay in presence of 100 ug/mL vitamin C; assay type: cell-based; details: 3t3, 96 h; how it was run: as §4
3T3 [23] = assay: Growth promoting activity in […] cells under anoxic condition at 29 uM measured on day 1 by WST-1 assay in presence of 100 ug/mL vitamin C; assay type: functional, cell-based; how it was run: as §4
3T3 [24] = assay: Cytotoxicity against […] cells assessed as growth inhibition under anoxic condition at 100 ug/ml measured on day 4 by WST-1 assay in presence of vitamin C relative to control; assay type: cell-based; how it was run: as §4
3T3 [25] = assay: Cytotoxicity against […] cells assessed as growth inhibition under anoxic condition at 29 to 580 uM measured over 4 days by WST-1 assay in presence of 100 ug/mL vitamin C; assay type: cell-based; details: 3t3, 96 h; how it was run: as §4
3T3 [26] = assay: Cytotoxicity against […] cells assessed as growth inhibition under normoxic condition at 100 ug/ml measured on day 4 by WST-1 assay in presence of vitamin C relative to control; assay type: cell-based; how it was run: as §4
3T3 [27] = assay: Cytotoxicity against […] cells under anoxic condition at 29 uM measured over 4 days by WST-1 assay in presence of 100 ug/mL vitamin C; assay type: cell-based; details: 3t3, 96 h; how it was run: as §4
[28] = Cytotoxicity against rat primary smooth muscle cells assessed as growth inhibition under anoxic condition at 50 ug/mL measured over 4 days by WST-1 assay in presence of 200 ug/mL vitamin C; assay type: cell-based; details: 96 h; how it was run: as §3
[29] = Induction of singlet oxygen release in water at 0.1 mM measured every 10 mins by SOSG assay in presence of 0.37 mM vitamin C; assay type: physicochemical; details: buffer, 100 µM; how it was run: as §2
3T3 [30] = assay: Cytotoxicity against […] cells assessed as growth inhibition under anoxic condition at 29 uM measured on day 1 by WST-1 assay in presence of 100 ug/mL vitamin C; assay type: cell-based; details: 3t3, 29 µM; how it was run: as §4
Rattus norvegicus [31] = species: Rattus norvegicus; assay: Growth promoting activity in rat primary smooth muscle cells under anoxic condition at 29 uM measured over 4 days by WST-1 assay in presence of 100 ug/mL vitamin C; assay type: functional; how it was run: as §3
3T3 [32] = assay: Cytotoxicity against […] cells assessed as growth inhibition under normoxic condition at 500 ug/mL after 2 days by WST-1 assay; assay type: cell-based; details: 3t3, 48 h
How it was run: (§5)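 3T3 fibroblasts seeded at 4000 cells/cm² in DMEM/10% FBS/1% Pen/Strep. Additive from 1:50 H₂O/DMSO at 10–200 µg/mL, with or without vitamin C (100 or 500 µg/mL). Normoxic at 37°C, 5% CO₂, or anoxic with N₂-degassed medium and N₂ glove-bag handling in sealed bags, no medium change, up to 4 days. Daily WST-1 (1:10, 3 h, A450). Triplicates, normalized to untreated control = 100%.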

3T3 [33] = assay: Growth promoting activity in […] cells under anoxic condition at 500 ug/mL measured on day 1 by WST-1 assay; assay type: functional, cell-based; how it was run: as §5
3T3 [34] = assay: Growth promoting activity in […] cells assessed as change in cell growth under anoxic condition at 100 ug/ml measured over 4 days by WST-1 assay; assay type: functional, cell-based; how it was run: as §5
Rattus norvegicus [35] = species: Rattus norvegicus; assay: Growth promoting activity in rat primary smooth muscle cells under normoxic condition at 100 to 200 ug/mL measured over 4 days by WST-1 assay; assay type: functional; how it was run: as §1
[36] = Cytotoxicity against rat primary smooth muscle cells assessed as growth inhibition under normoxic condition at 100 to 200 ug/mL measured over 4 days by WST-1 assay; assay type: cell-based; details: 96 h; how it was run: as §1

COCCOCCOCCOC(=O)CN1C(=O)C2C=CC1(C)OO2 (configuration not stated)
Activity [1]: 50%
Drug degradation [2]: > 50%
half-life [3]: 4 h

COCCOCCOCCOC(=O)Cn1cccc(C)c1=O
Activity (Rattus norvegicus [4]): inactive
Activity [5]: Non-toxic
Activity (Rattus norvegicus [6]): inactive

COCCOCCOCCOC(=O)CN1C(=O)C2(C)C=CC1(C)OO2 (configuration not stated)
Activity [1]: 50%
Drug degradation [2]: > 50%
half-life [3]: 4 h

COCCOCCOCCOC(=O)CN1C(=O)C2(C)C=CC1OO2 (configuration not stated)
Activity [7]: Active
Activity (Rattus norvegicus [8]): Active
Activity [9]: 78%
Activity (3T3 [10]): Active
growth inhibition (GI) (3T3 [11]): Dose-dependent effect
Activity [12]: Toxic
Activity (3T3 [13]): Non-toxic
growth inhibition (GI) [14]: Dose-dependent effect
Activity (3T3 [15]): Non-toxic
Drug degradation [2]: 20%
Activity [16]: Toxic
Activity (3T3 [17]): Toxic
Activity (Rattus norvegicus [18]): Active
Activity (3T3 [19]): Toxic
Activity (3T3 [20]): Non-toxic
Activity (3T3 [21]): inactive
Activity (3T3 [22]): Toxic
Activity (3T3 [23]): Active
fold change (FC) (3T3 [24]): 2
Activity (3T3 [25]): Non-toxic
fold change (FC) (3T3 [26]): 10
Activity (3T3 [27]): Toxic
Activity [28]: Toxic
Activity [29]: Not Active
Activity (3T3 [30]): Non-toxic
Activity (Rattus norvegicus [31]): Active

COCCOCCOCCOC(=O)CN1C(=O)C2(C)C=C(C)C1(C)OO2 (configuration not stated)
Activity [1]: 10%
Drug degradation [2]: > 50%
half-life [3]: 15 h

COCCOCCOCCOC(=O)CN1C(=O)C2C=CC1OO2 (configuration not stated)
Activity [9]: 18%
half-life [3]: 0.5 h

COCCOCCOCCOC(=O)CN1C(=O)C2(C)C=C(C)C1OO2 (configuration not stated)
Activity [9]: 47%
half-life [3]: 13 h

O=C1O[C@H]([C@@H](O)CO)C(O)=C1O [ASCORBIC ACID]
Activity (3T3 [32]): Toxic
Activity (3T3 [33]): Active
Activity (3T3 [34]): inactive
Activity (Rattus norvegicus [35]): inactive
Activity [36]: Non-toxic
